# Laboratory results published in publication PMC3087843 (Nature structural & molecular biology, 2011).
# Biological target: T1, human ERAP1 (Homo sapiens, UniProt Q9NZ08, G346D/G514D/K528R/Q730E)
# Test: Peptide trimming assay
# Type: biochemical
# Conditions: 150 μM peptide, 3.5 μg ml^–1 ERAP1, 37°C, 50 mM Tris-HCl pH 7.8, 0.25 g L^–1 BSA, C18 RP-HPLC (Fig. 4a)
# Method in brief: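 Human ERAP1 (allelic variant) was baculovirus-expressed, Ni-NTA purified and treated with carboxypeptidase A at room temperature in PBS. Substrates were HPLC-purified synthetic peptides with mass confirmed by MS. Reactions were stopped with 0.6% (v/v) TFA, and the supernatant was run on C18 RP-HPLC with an acetonitrile gradient in 0.03% (v/v) TFA. Percent substrate cleaved was taken from integrated peak areas.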
# T1 sequence (Q9NZ08 whole entry G346D/G514D/K528R/Q730E): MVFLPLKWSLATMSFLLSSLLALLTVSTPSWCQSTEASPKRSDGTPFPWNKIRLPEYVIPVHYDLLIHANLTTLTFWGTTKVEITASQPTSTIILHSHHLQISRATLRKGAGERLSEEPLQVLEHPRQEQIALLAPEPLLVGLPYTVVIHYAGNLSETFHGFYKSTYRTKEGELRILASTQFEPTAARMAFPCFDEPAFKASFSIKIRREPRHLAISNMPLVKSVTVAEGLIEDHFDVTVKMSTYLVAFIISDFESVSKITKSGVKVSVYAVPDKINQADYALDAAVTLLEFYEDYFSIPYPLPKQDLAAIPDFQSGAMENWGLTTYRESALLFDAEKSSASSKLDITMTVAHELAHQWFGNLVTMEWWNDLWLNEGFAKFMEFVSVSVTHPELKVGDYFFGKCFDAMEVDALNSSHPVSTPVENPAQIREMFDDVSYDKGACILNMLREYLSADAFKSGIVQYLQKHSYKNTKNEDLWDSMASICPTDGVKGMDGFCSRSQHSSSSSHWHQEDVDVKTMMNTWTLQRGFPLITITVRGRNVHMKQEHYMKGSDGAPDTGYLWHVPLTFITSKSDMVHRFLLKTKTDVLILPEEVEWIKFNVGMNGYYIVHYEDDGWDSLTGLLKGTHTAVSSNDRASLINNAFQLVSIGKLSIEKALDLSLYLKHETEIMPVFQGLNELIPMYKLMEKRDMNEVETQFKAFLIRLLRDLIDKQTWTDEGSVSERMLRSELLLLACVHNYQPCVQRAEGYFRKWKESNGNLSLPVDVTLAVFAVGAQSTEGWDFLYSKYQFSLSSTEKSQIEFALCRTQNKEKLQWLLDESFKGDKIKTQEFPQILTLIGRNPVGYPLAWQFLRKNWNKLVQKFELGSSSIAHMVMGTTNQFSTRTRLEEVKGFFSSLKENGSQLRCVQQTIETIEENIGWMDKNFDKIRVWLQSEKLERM
row,Substance,ERAP1 processing of SIINFEKL length variants
1,FEKL,not long enough to be processed efficiently
2,INFEKL,not processed appreciably
3,QLESIINFEKL,processed efficiently
4,SIINFEKL [reference compound],not long enough to be processed efficiently

# Biological target: T1, human ERAP1
# Test: Activation of L-AMC hydrolysis by ERAP1 in the presence of peptides
# Type: biochemical
# Conditions: 100 μM L-AMC, 0–70 μM peptide, 0.87 μg ml^–1 ERAP1, 37°C (Fig. 6c,d)
row,Substance,Activation of ERAP1 hydrolysis of L-AMC by increasing peptide concentrations
1,L(N-Me)VAFKARAF [L^Me],activated
2,LVAFKARAF [L-peptide],activated
3,R(N-Me)VAEAAFAE,did not activate
